In ChEMBL document CHEMBL1148398, “Design, synthesis, and biological evaluation of thio-containing compounds with serum HDL-cholesterol-elevating properties” (2004):

Key:
Rattus norvegicus [1] = experiment: Effect of compound on very low-density lipoprotein cholesterol levels in 3rd group of normal chow-fed male rats after a dose of 5 mg/kg/day; type: functional, organism-based
Summary of the method: (§1)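 Male Sprague–Dawley CD rats (60–80 g) on Purina 5001 chow with a reverse 12 h light/dark cycle. Dosed once daily by oral gavage for 4 days, suspended in 1.3% Tween 80 / 0.25% CMC. Fasted overnight and bled 24 h after the last dose. Serum TC and glycerol-blanked TG measured enzymatically; VLDL-C by FPLC fractionation with cholesterol assay. n=6, mean ± SEM.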

Rattus norvegicus [2] = experiment: Effect of compound on triglycerides level in 3rd group of normal chow-fed male rats after a dose of 5 mg/kg/day; type: functional, organism-based; summary of the method: as §1
Cricetinae gen. sp. [3] = experiment: Effect of compound on thyroxine levels in 1st group of cholesterol-fed male hamsters at 3 mg/kg/day after 14 days of treatment; settings: Mesocricetus auratus
Rattus norvegicus [4] = experiment: Effect of compound on low-density lipoprotein cholesterol levels in 4th group of normal chow-fed male rats after a dose of 10 mg/kg/day; type: functional, organism-based
Summary of the method: (§2)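 Male Sprague–Dawley CD rats, 60–80 g, on standard chow with reverse 12 h light/dark cycle. One oral gavage dose daily for 4 days, suspended in 1.3% Tween 80 and 0.25% CMC. Fasted overnight; sacrificed 24 h after the last dose. Serum TC on clinical analyzer, lipoproteins by FPLC with cholesterol per fraction, T4 on analyzer. Mean ± SEM, six rats per group.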

Rattus norvegicus [5] = experiment: Effect of compound on serum apolipoprotein A1 concentration in chow-fed male rats at a dose of 100 mg/kg/day; type: functional, organism-based
Summary of the method: (§3)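 Separate dose-response study in male Sprague–Dawley CD rats, 60–80 g, on chow. Oral gavage once daily for 4 days in 1.3% Tween 80 / 0.25% CMC; fasted overnight, bled 24 h after last dose. Apo-A1 by ELISA with rabbit anti-rat primary, alkaline phosphatase-conjugated anti-rabbit IgG and p-nitrophenyl phosphate substrate. HDL-C by FPLC fractionation. Mean ± SEM, six per group.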

Mesocricetus auratus [6] = experiment: Effect of compound on gain in body weight in 1st group of cholesterol-fed male hamsters at 3 mg/kg/day after 14 days of treatment
Rattus norvegicus [7] = experiment: Effect of compound on triglyceride levels in 6th group of normal chow-fed male rats after a dose of 50 mg/kg/day; type: functional, organism-based; summary of the method: as §1
Mesocricetus auratus [8] = experiment: Effect of compound on gain in body weight in 3rd group of cholesterol-fed male hamsters at 30 mg/kg/day after 14 days of treatment
Cricetinae gen. sp. [9] = experiment: Effect of compound on very low-density lipoprotein cholesterol levels in 2nd group of cholesterol-fed male hamsters at 10 mg/kg/day after 14 days of treatment; settings: Mesocricetus auratus
Rattus norvegicus [10] = experiment: Effect of compound on total plasma cholesterol levels in 1st group of normal chow-fed male rats after a dose of 1 mg/kg/day; type: functional, organism-based; summary of the method: as §2
Rattus norvegicus [11] = experiment: Effect of compound on high-density lipoprotein cholesterol levels in 5th group of normal chow-fed male rats after a dose of 20 mg/kg/day; type: functional, organism-based
Rattus norvegicus [12] = experiment: Effect of compound on total plasma cholesterol levels in 2nd group of normal chow-fed male rats after a dose of 2 mg/kg/day; type: functional, organism-based; summary of the method: as §2
Mesocricetus auratus [13] = experiment: Effect of compound on alanine aminotransferase (ALT) levels in 3rd group of cholesterol-fed male hamsters at 30 mg/kg/day after 14 days of treatment
[14] = Effect on serum lipids in 2nd group of normal chow-fed male rats after a dose of 2 mg/kg/day was evaluated as ratio of total plasma cholesterol levels to high-density lipoprotein cholesterol levels; type: functional
Summary of the method: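 Male Sprague–Dawley CD rats, 60–80 g, chow-fed, dosed by oral gavage daily for 4 days in 1.3% Tween 80/0.25% CMC. Fasted overnight, bled 24 h after the last dose. Serum total cholesterol by enzymatic reagent; HDL-C from cholesterol in FPLC fractions; TPC/HDL-C ratio calculated. Six per group, mean ± SEM.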

Rattus norvegicus [15] = experiment: Percent change in high-density lipoprotein cholesterol following oral administration of compound in normal chow-fed rats at 100 mg/kg/day for 4 days; type: functional
Summary of the method: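 Chow-fed male Sprague–Dawley CD rats, 60–80 g, gavaged 100 mg/kg/day for 4 days in 1.3% Tween 80/0.25% CMC. Fasted overnight, bled 24 h after the last dose. Total cholesterol and glycerol-blanked triglycerides read enzymatically; lipoproteins by FPLC with cholesterol per fraction. % change versus control; six per group, p < 0.05.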

Cricetinae gen. sp. [16] = experiment: Effect of compound on total plasma cholesterol levels in 1st group of cholesterol-fed male hamsters at 3 mg/kg/day after 14 days of treatment; settings: Mesocricetus auratus
Cricetinae gen. sp. [17] = experiment: Effect of compound on very low-density lipoprotein cholesterol levels in 3rd group of cholesterol-fed male hamsters at 30 mg/kg/day after 14 days of treatment; settings: Mesocricetus auratus
Rattus norvegicus [18] = experiment: Effect of compound on aspartate aminotransferase (AST) levels in 2nd group of normal chow-fed male rats after a dose of 2 mg/kg/day; type: functional, organism-based
Summary of the method: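 Male Sprague–Dawley CD rats (60–80 g) on standard chow under a reversed 12 h light/dark cycle. Compound was suspended in 1.3% Tween 80/0.25% CMC and given as a single daily oral gavage dose for 4 days. Rats were fasted overnight and killed 24 h after the last dose. Serum ALT, AST, ALKP and LDH were read on a clinical analyzer. Weight gain was start versus end weight. Mean ± SEM, n = 6.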

[19] = Effect on serum lipids in 3rd group of cholesterol-fed male hamsters at 30 mg/kg/day after 14 days of treatment was evaluated as ratio of total cholesterol levels to high-density lipoprotein cholesterol levels; type: functional
Summary of the method: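 Male Syrian Golden hamsters on chow plus 0.25% cholesterol, 2 weeks before and during dosing. Oral gavage for 14 days in 2% Tween 80/saline. Fasted 4 h before sacrifice. Serum total cholesterol measured enzymatically; HDL-C from cholesterol in FPLC lipoprotein fractions; TC/HDL-C ratio calculated. Six per group, mean ± SEM.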

Rattus norvegicus [20] = experiment: Effect of compound on serum high-density lipoprotein cholesterol concentration in chow-fed male rats at a dose of 5 mg/kg/day; type: functional, organism-based; summary of the method: as §3
Cricetinae gen. sp. [21] = experiment: Effect of compound on thyroxine levels in 2nd group of cholesterol-fed male hamsters at 10 mg/kg/day after 14 days of treatment; settings: Mesocricetus auratus
Rattus norvegicus [22] = experiment: Effect of compound on total plasma cholesterol levels in 4th group of normal chow-fed male rats after a dose of 10 mg/kg/day; type: functional, organism-based; summary of the method: as §1
Rattus norvegicus [23] = experiment: Percent change in high-density lipoprotein cholesterol in hypercholesterolemic rats dosed at 100 mg/kg/day for 8 days; type: functional
Rattus norvegicus [24] = experiment: Effect of compound on liver weight in 4th group of normal chow-fed male rats after a dose of 10 mg/kg/day; type: functional
Summary of the method: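 Male Sprague–Dawley CD rats, 60–80 g, on chow with a reverse 12 h light/dark cycle. Given one oral gavage dose daily for 4 days, suspended in 1.3% Tween 80/0.25% CMC. Fasted overnight and sacrificed 24 h after the last dose for blood and liver. Serum liver enzymes read on a clinical analyzer. Six per group, mean ± SEM.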

Structure (SMILES): CCN1CC(=O)N(c2cc(Cl)ccc2C)C1=S
- Serum level (Rattus norvegicus [1]): 3.9 mg/dL
- Serum level (Rattus norvegicus [2]): 18 mg/dL
- Serum level (Cricetinae gen. sp. [3]): 5.8 µg/dL
- Serum level (Rattus norvegicus [4]): 8.1 mg/dL
- Serum level (Rattus norvegicus [5]): 96.4 mg/dL
- Body weight (Mesocricetus auratus [6]): 10.2 g
- Serum level (Rattus norvegicus [7]): 14 mg/dL
- Body weight (Mesocricetus auratus [8]): 8.2 g
- Serum level (Cricetinae gen. sp. [9]): 102 mg/dL
- Serum level (Rattus norvegicus [10]): 55 mg/dL
- Serum level (Rattus norvegicus [11]): 58 mg/dL
- Serum level (Rattus norvegicus [12]): 56 mg/dL
- Level (Mesocricetus auratus [13]): 112 U l-1
- Ratio [14]: 1.37
- Change (Rattus norvegicus [15]): 89.1%
- Serum level (Cricetinae gen. sp. [16]): 429 mg/dL
- Serum level (Cricetinae gen. sp. [17]): 91 mg/dL
- Level (Rattus norvegicus [18]): 195 U l-1
- Ratio [19]: 2.39
- Serum level (Rattus norvegicus [20]): 52.4 mg/dL
- Serum level (Cricetinae gen. sp. [21]): 5.73 µg/dL
- Serum level (Rattus norvegicus [22]): 85 mg/dL
- Change (Rattus norvegicus [23]): 132%
- Liver weight (Rattus norvegicus [24]): 8.3 g
